SMILES strings stand for the structures.

This series in a line: Toxicity liver stage against HepG2, at 10uM. Type of series: cell-based. Also on record: test concentration 10 uM, cell line HepG2-A16-CD81EGFP. Particulars: human, HepG2-A16-CD81EGFP cells; read-out: INHIBITION
A digest of the protocol:
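Uninfected HepG2-A16-CD81EGFP cells, 3 × 10^3 per well, 1536-well, plated on prespotted compound at 10 μM final, parasite-free screening media added to match infected plates; puromycin 10 μM positive, DMSO 0.5% negative; run in parallel with 48 h PbLuc assay at 37 °C, 5% CO2; viability by CellTiter-Glo luminescence, normalized to controls.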
`Cc1ccn(CCC(=O)NCc2ccc(C)o2)n1`: the cytotoxicity at 10 µM was -2.96%.

In the case of `Cc1sc(NS(=O)(=O)c2ccccc2)nc1C(=O)NC1CC1`, the cytotoxicity at 10 µM is 5.73%.

Turning to `COC(=O)CC(c1cccs1)c1oc(C)cc(=O)c1O` (stereo unspecified), the cytotoxicity at 10 µM was 2.99%.

Consider `Cc1ccccc1OCC(=O)NCC(c1ccc(N(C)C)cc1)N(C)C` (stereo unspecified), for which the cytotoxicity at 10 µM was -30.2%.

On to `CC(C)NC(=O)Cn1cc(OCc2ccc(F)cc2)c(=O)cc1CO`, for which the cytotoxicity at 10 µM stood at 4.74%.

With `COc1cccc(CNC(=O)NC2(c3nc(C)no3)CCCCC2)c1`, the cytotoxicity at 10 µM is 4.04%.

`O=C(c1cnccn1)N1CCC(Oc2ncccc2Cl)CC1`: the cytotoxicity at 10 µM is 0.566%.

`CC(=O)NCC(=O)NCC1Cn2nnc(-c3cccc(F)c3)c2CO1` (stereo unspecified): the cytotoxicity at 10 µM is -6.77%.

For `CC(=O)N1CC2(CCN(C(=O)c3ccoc3)C2)C1`, the cytotoxicity at 10 µM came out at 6.47%.

Turning to `O=c1[nH]nc2c(S(=O)(=O)N3CCOCC3)cccn12`, the cytotoxicity at 10 µM was -1.7%.

As for `CC(CC(=O)O)CC(=O)Nc1sc2c(c1C(N)=O)CCc1ccccc1-2` (stereo unspecified), the cytotoxicity at 10 µM stood at 8.26%.

Turning to `CCOc1cc(=O)n2c(c1C(=O)OCc1ccc(OC)cc1)CCCC2`, the cytotoxicity at 10 µM is 5.95%.

On to `COC(=O)CC(c1ccc(OC)c(OC)c1)c1oc(C)cc(=O)c1O` (stereo unspecified), for which the cytotoxicity at 10 µM is 16.8%.

Regarding `Cc1ccc(C2CCCCCN2Cc2cn(C)nc2C)s1` (stereo unspecified), the cytotoxicity at 10 µM was -6.47%.

Consider `CC1CCCN(C(=O)c2ccn(COc3ccccc3)n2)C1` (stereo unspecified), for which the cytotoxicity at 10 µM amounted to 9.43%.

With `CCCc1nc(NCCCn2cccn2)c2c(n1)c(C)nn2CC`, the cytotoxicity at 10 µM was 7.88%.

Consider `CCn1nc(C)c(NC(=O)c2nnn(Cc3ccccc3)c2OC)c1C`, for which the cytotoxicity at 10 µM stood at 13.9%.

Turning to `COc1ccc2c(c1)c(-c1nc(C)ncc1CN)cn2C`, the cytotoxicity at 10 µM is 21.7%.

Turning to `CCn1c(C)nc2cc(NC(=O)CC3CCCCO3)ccc21` (stereo unspecified), the cytotoxicity at 10 µM was 5.36%.

On to `O=C1NCc2ccccc2CC12CCCN(CCCc1ccccc1)C2` (stereo unspecified), for which the cytotoxicity at 10 µM is 10.3%.

For the molecule `O=C(c1ccc(Cl)cc1)N1CCC(N2CCCCC2=O)CC1`, the cytotoxicity at 10 µM worked out at 7.3%.

In the case of `Cn1ccnc1Sc1ncc(C(=O)N2CCCCC2)cc1Cl`, the cytotoxicity at 10 µM is -61%.

In the case of `COc1cc(CNc2nc(C3CC3)no2)cc(OC)c1OC`, the cytotoxicity at 10 µM is -0.291%.

For `Cn1c(CS(=O)(=O)Cc2cccc(Cl)c2)cc(=O)n(C)c1=O`, the cytotoxicity at 10 µM worked out at 8.17%.

In the case of `O=C(CCNc1ccccc1)NC1CCN(C(=O)C2CCCCC2)CC1`, the cytotoxicity at 10 µM came out at 6.72%.

For the molecule `CC(C)(C)C(=O)N1CCCN(c2ncnc3nc(N)ccc23)CC1`, the cytotoxicity at 10 µM worked out at 3.39%.

Consider `CCOC1CCN(C(=O)NCc2ccc(C(=O)N(C)C(C)C)cc2)CC1`, for which the cytotoxicity at 10 µM was -6.55%.

In the case of `CCN1CCC(NC(=O)N(C)Cc2csc3ccccc23)CC1`, the cytotoxicity at 10 µM was -45%.

As for `CC(C)Oc1ccccc1CNC(=O)N(C)CC(F)F`, the cytotoxicity at 10 µM was -41.5%.

Turning to `CCS(=O)(=O)N1CCc2c(cccc2NCc2ncc[nH]2)C1`, the cytotoxicity at 10 µM is -42.9%.

With `O=C(c1c(F)cccc1Br)N1CCCOCC1`, the cytotoxicity at 10 µM was 6.69%.

In the case of `CC(=O)N1CCN(CC(=O)NCCCN(C)c2ccccc2)CC1`, the cytotoxicity at 10 µM amounted to 8.21%.

Regarding `COc1cc2nc(NCc3ccc(C)nc3)nc(N)c2cc1OC`, the cytotoxicity at 10 µM came to 2.94%.

As for `CCCc1[nH]n(C)c(=N)c1-c1ccc2c(c1)OCO2`, the cytotoxicity at 10 µM is -51.5%.

As to `CCN(C(=O)CN1CCC(c2n[nH]c(C3CC3)n2)CC1)C1CC1`, the cytotoxicity at 10 µM was -2.07%.

Consider `O=S(=O)(Nc1c(F)cccc1N1CCCC1)c1cncc(F)c1`, for which the cytotoxicity at 10 µM is 3.22%.

In the case of `CC1(C)CN=C(N2CCN(CC3CCCCO3)CC2)S1` (stereo unspecified), the cytotoxicity at 10 µM is -1.61%.

For the molecule `CC(C)NC(=O)CC(C)NCc1cc(Cl)ccc1F` (stereo unspecified), the cytotoxicity at 10 µM was -40%.

In the case of `CCOc1cc(F)ccc1NS(=O)(=O)c1cc(C)c(C(=O)O)s1`, the cytotoxicity at 10 µM was -10%.

As for `CCOCc1nn(C)c2c1CN(CCO)CC2`, the cytotoxicity at 10 µM is -103%.

With `Cc1cnc(N2CCCC3(COCCN(c4nccs4)C3)C2)nc1` (stereo unspecified), the cytotoxicity at 10 µM was -112%.

Regarding `CNc1ncc(C(=O)N2CCC3(CC2)Nc2ccccc2NC3=O)cn1`, the cytotoxicity at 10 µM was 1.02%.

For the molecule `COc1cc2c(cc1C1CC(=O)NCc3nc(N(C)C)sc31)CCC2` (stereo unspecified), the cytotoxicity at 10 µM stood at 1.16%.

For `COc1ccccc1-n1nc(-c2ccco2)n(CC(=O)NC2CC2)c1=O`, the cytotoxicity at 10 µM was 0.355%.

As to `COc1cccc(C(C(=O)O)N2CCCN(c3ccnc(C)c3)CC2)c1` (stereo unspecified), the cytotoxicity at 10 µM was found to be 4.98%.

With `O=C(O)c1cc(-c2ccoc2)cc(S(=O)(=O)NCc2ccccn2)c1`, the cytotoxicity at 10 µM is -47.6%.

Turning to `CSc1nccc(N2CCCC(c3nccn3C(C)C)C2)n1` (stereo unspecified), the cytotoxicity at 10 µM was found to be 7.72%.

With `O=C(NCc1c(F)cccc1Cl)c1cc(CN2CCCC(O)C2)on1` (stereo unspecified), the cytotoxicity at 10 µM is -44.9%.

For the molecule `CC(C)N1C[C@H](NC(=O)c2coc(COc3cccc(F)c3)n2)[C@@H](O)C1`, the cytotoxicity at 10 µM is -145%.

Regarding `Cc1cc(C)c2c(c1)NC(=O)C2CC(=O)O` (stereo unspecified), the cytotoxicity at 10 µM stood at 9.13%.

As to `c1ncc(-c2cn(CCSc3cnn[nH]3)nn2)cn1`, the cytotoxicity at 10 µM is -41.7%.

With `Cc1ncsc1CCC(=O)NC1CCN(Cc2cccs2)CC1`, the cytotoxicity at 10 µM is -3.09%.

`CCCc1nc(N2CCCN3CCC[C@H]3C2)c2cnn(C)c2n1`: the cytotoxicity at 10 µM was -129%.

As to `N[C@H]1CN(CCOc2ccc(F)cc2)C[C@@H]1C1CC1`, the cytotoxicity at 10 µM was -1.93%.

With `COCCN(CC1CCCO1)C(=O)CCNC(=O)c1ccccc1F` (stereo unspecified), the cytotoxicity at 10 µM was -41.7%.

For the molecule `Cn1ncc2c(N3CCN(CCC(N)=O)CC3)nc(C3CCCC3)nc21`, the cytotoxicity at 10 µM is -2.45%.

On to `CCC(=O)c1ccc(OCC(=O)NC(C)Cc2cc(C)n[nH]2)cc1` (stereo unspecified), for which the cytotoxicity at 10 µM was -39.7%.

Consider `Cn1ncc(N2CCN(Cc3ccc(S(C)(=O)=O)cc3)CC2)cc1=O`, for which the cytotoxicity at 10 µM is -1.44%.

Turning to `Cc1ccc(C(=O)O)cc1CNC(=O)CN1CC[C@](C)(O)C(C)(C)C1`, the cytotoxicity at 10 µM was -4.18%.

Regarding `Cc1ccc(CCNc2ncc(C)c(-c3ccnn3C)n2)s1`, the cytotoxicity at 10 µM is 9.68%.

`COCc1nc(CN2C(=O)OC[C@@H]2C(C)C)no1`: the cytotoxicity at 10 µM is -12.4%.

For `COC(=O)N1CCN(C(=O)c2ccc(C)c(N3CCNC3=O)c2)CC1`, the cytotoxicity at 10 µM turned out to be 3.76%.

Take `CC(c1cccnc1)N(C)Cc1cc2cc3c(cc2[nH]c1=O)OCO3` (stereo unspecified): the cytotoxicity at 10 µM came out at 9.27%.

For the molecule `CC(C)CC(O)C1CCN(C(=O)c2ccc(C(C)C)[nH]c2=O)CC1` (stereo unspecified), the cytotoxicity at 10 µM was determined as 3.25%.

Consider `Cc1ccsc1CN1CC2(CCN(C(=O)C3CC3)CC2)CC1C(=O)O` (stereo unspecified), for which the cytotoxicity at 10 µM was determined as 3.24%.

For the molecule `COc1ccc(OC)c(C2CCN(C3CCN(C(C)=O)CC3)C2)c1` (stereo unspecified), the cytotoxicity at 10 µM was -3.2%.

For the molecule `Cc1ccc(N2CCC(CCN3CCCC3=O)CC2)nn1`, the cytotoxicity at 10 µM came to 6.35%.

On to `CNC(=O)c1noc(CN2CC[C@](C)(O)[C@H](C)C2)n1`, for which the cytotoxicity at 10 µM is -37.5%.

Consider `Cc1[nH]nc(CCC(=O)N2CCc3ncnc(NCCO)c3CC2)c1C`, for which the cytotoxicity at 10 µM was -0.781%.

Take `COc1ccc2cc(C(=O)N3CC[C@H](CO)[C@H](O)C3)n(C)c2c1`: the cytotoxicity at 10 µM was -7.03%.

In the case of `O=C1CCC(CCC(=O)N2CCCC2c2nccs2)=NN1` (stereo unspecified), the cytotoxicity at 10 µM was 4.06%.

Take `COc1cccc(C)c1C(=O)N1CCc2ncnc(NCCO)c2CC1`: the cytotoxicity at 10 µM is 5.69%.

For `CC(C)N1CCN(C(=O)Nc2cnc3c(cnn3C(C)C)c2)CC1`, the cytotoxicity at 10 µM was found to be 6.23%.

In the case of `O=C(c1cc(C2CC2)on1)N1CCCC(n2cccn2)C1` (stereo unspecified), the cytotoxicity at 10 µM was -4.04%.

With `O=C(Cn1nc(-c2ccc(F)cc2)oc1=O)NCCc1ccccc1`, the cytotoxicity at 10 µM is -13.5%.

For `Cc1cc(C2CCCN2Cc2nc3c(cnn3C)c(=O)[nH]2)on1` (stereo unspecified), the cytotoxicity at 10 µM was -10.7%.

Take `Cc1nn(C)c(C)c1CCC(=O)N1CCCC(n2cncn2)C1` (stereo unspecified): the cytotoxicity at 10 µM is -1.4%.

As to `Cc1ccc(-c2nc(CCNC(=O)NCC(C)(C)C(N)=O)co2)cc1`, the cytotoxicity at 10 µM is -10.1%.

For `Cc1nn(C)c(N(C)C)c1CNCc1ccccc1Cn1ccnc1`, the cytotoxicity at 10 µM was -15.3%.

For the molecule `Cc1ccccc1OCCN1CCn2c(C)nnc2C1`, the cytotoxicity at 10 µM was -2.78%.

For the molecule `Cc1ccc(C(=O)N2CCC(c3n[nH]c(C4CC4)n3)CC2)cc1F`, the cytotoxicity at 10 µM was -5.5%.

With `CCn1nc(C)c(-c2cncn2CCN(C)C2CCCC2)c1C`, the cytotoxicity at 10 µM came to 4.83%.

As for `CCN1CCc2cc(-c3cncn3CCNC3CCS(=O)(=O)C3)ccc21` (stereo unspecified), the cytotoxicity at 10 µM is -1.59%.

Take `c1cc2c(cc1C1(CNC3=NCCN3)CCCC1)OCCO2`: the cytotoxicity at 10 µM turned out to be 11%.

In the case of `c1ccc(CN2C[C@H]3CCC[C@@]3(COCC3CC3)C2)nc1`, the cytotoxicity at 10 µM was found to be 1.55%.

On to `O=C(NCc1cccs1)[C@@H]1CC[C@@H]2[C@@H](CCN2C2CCOCC2)O1`, for which the cytotoxicity at 10 µM came to 0.37%.

In the case of `c1cnc(-c2noc(C3CN(Cc4ccc5c(c4)CCO5)C3)n2)nc1`, the cytotoxicity at 10 µM was 0.488%.

Turning to `c1cc(CN2CC[C@@H]3CN(c4cnccn4)C[C@@H]3C2)ccn1`, the cytotoxicity at 10 µM was -119%.

In the case of `Cn1cccc1C(=O)N1CC[C@H]2[C@H]1CCN2CC1CCOCC1`, the cytotoxicity at 10 µM is -4.81%.

For `Cn1cc(N2CC3(CCN(Cc4ccoc4)CC3)OCC2=O)cn1`, the cytotoxicity at 10 µM is -1.66%.

For `Fc1ccccc1CN1C[C@@H]2CN(Cc3cccnc3)CCO[C@@H]2C1`, the cytotoxicity at 10 µM came to 9.2%.

For `Cn1ccc(C(=O)N2C[C@@H]3CN(CC4CC4)CCO[C@@H]3C2)n1`, the cytotoxicity at 10 µM was 14.9%.

In the case of `O=C(NCc1cccnc1)c1nc2c(s1)CCCN2C(=O)C1CC1`, the cytotoxicity at 10 µM is -93%.

In the case of `Cc1nc(CN2CCc3ncnc(-c4ccncc4)c3CC2)cs1`, the cytotoxicity at 10 µM is -70%.

In the case of `Cc1ccc(-c2n[nH]cc2CNCC2CCN(CC(F)(F)F)C2)o1` (stereo unspecified), the cytotoxicity at 10 µM was found to be 6.99%.

Consider `O=C([C@@H]1CSCN1)N1CCC2(CC1)CNCc1ccccc12`, for which the cytotoxicity at 10 µM is -2.08%.

The record behind these values is ChEMBL document CHEMBL4513216, “Probing the Open Global Health Chemical Diversity Library for Multistage-Active Starting Points for Next-Generation Antimalarials” (ACS Infect Dis, 2020).
